This is a sample that favours compounds with a hit; in the whole collection about 1.8% have one here.
CHRM4 agonist: agonists of human muscarinic M4 receptor (CHRM4). P08173. CHO-K1 hM4/Gqi5, Fluo-8 calcium fluorescence; vehicle 0%, full acetylcholine response 100%. activation, % at 3 µM. 0.14% of 360,000 active. AID 624127;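 active means activation above the run mean over all test wells plus 3 SD, cut at about 32% in these data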;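 further: peak over basal fluorescence ratio per well then scaled between controls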
Target sequence (P08173 whole entry, looked up): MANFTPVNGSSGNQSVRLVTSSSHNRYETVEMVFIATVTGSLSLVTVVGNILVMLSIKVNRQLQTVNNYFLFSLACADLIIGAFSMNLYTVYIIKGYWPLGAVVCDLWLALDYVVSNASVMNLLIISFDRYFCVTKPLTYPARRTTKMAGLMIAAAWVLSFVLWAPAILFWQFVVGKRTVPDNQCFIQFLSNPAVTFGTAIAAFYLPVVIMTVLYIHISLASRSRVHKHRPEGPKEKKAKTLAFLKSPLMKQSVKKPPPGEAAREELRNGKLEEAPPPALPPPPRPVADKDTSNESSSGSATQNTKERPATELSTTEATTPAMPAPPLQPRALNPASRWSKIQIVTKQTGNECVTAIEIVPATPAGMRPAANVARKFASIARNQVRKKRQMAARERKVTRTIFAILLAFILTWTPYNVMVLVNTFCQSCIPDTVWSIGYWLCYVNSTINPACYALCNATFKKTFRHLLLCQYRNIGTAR
M5 antag: antagonists of human muscarinic M5 receptor (CHRM5); P08912; CHO-hM5 cells, Fluo-8 calcium fluorescence, ACh EC80; inhibition, % at 3 µM; 0.59% of 360,000 active;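 active means inhibition above a per-plate cutoff, the mean of that plate's test compounds plus 3 SD, cut at about 27% in these data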
CHRM5 PAM: CHRM5 positive allosteric modulation; activation, % at 3 µM; AID 624038; 0.3% of 360,000 active; CHO-K1 hM5, Fluo-8 calcium, ACh EC20 PAM; 0% = ACh EC20, 100% = ACh EC100;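 active means activation above the run cutoff, the mean activation of all test compounds plus 3 SD, cut at about 18% in these data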
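System: CHO-K1 cell line with stable human muscarinic M5 receptor expression | Also added: EC20 acetylcholine as agonist stimulus | Compound: One concentration, 3 µM final (nominal) | Timing: Fluo-8 loading 80 min at 37 °C plus 30 min room temperature | Measured by: Fluo-8 calcium dye fluorescence, kinetic read | Read-out basis: % activation, ACh-normalized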
CHRM4 PAM: CHRM4 positive allosteric modulation; P08173; CHO-K1 hM4/Gqi5, Fluo-8 calcium fluorescence, ACh EC20; 0% = ACh EC20, 100% = maximal ACh; activation, % at 3 µM; 0.4% of 360,000 active;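 active means activation above its plate's cutoff, the mean activation of sample wells plus 3 SD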
CHRM4 antagonist: CHRM4 antagonism in calcium assay. P08173. CHO-hM4 cells, ACh EC80, Fluo-8 calcium fluorescence. inhibition, % at 3 µM. 0.73% of 360,000 active;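 active means inhibition above its plate's cutoff, the mean inhibition of sample wells plus 3 SD, cut at about 27% in these data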
M5 ag: CHRM5 agonism in calcium assay | P08912 | CHO-K1 hM5 cells, Fluo-8 calcium fluorescence; 0% DMSO wells, 100% maximal acetylcholine response | activation, % at 3 µM | 0.19% of 360,000 active | AID 624037;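 active means activation above the run's mean over test compounds plus 3 SD, cut at about 23% in these data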;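 further: signal is peak over basal fluorescence ratio across the kinetic read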
Hits are given with their value; i = inactive; ! = not active in a repeat.

SMILES	CHRM4 agonist	M5 antag	CHRM5 PAM	CHRM4 PAM	CHRM4 antagonist	M5 ag
Cc1cc(C)c2nc(NNC(=O)c3ccc(S(=O)(=O)N4CCc5ccccc5C4)cc3)sc2c1	i	i	i	i	i	59
CCc1ccc(-c2cc(C)no2)cc1S(=O)(=O)NCCCN1CCN(c2ccccc2)CC1	i	29	i	i	31	i
Oc1ccc(C23CCCC2C2(CCCC2)c2ccc(O)cc2O3)c(O)c1 (stereo unspecified)	59	i	i	i	i	i
CN(/N=C/c1ccc(-c2ccc([N+](=O)[O-])cc2)o1)c1ccccc1	i	i	i	i	i	34
O=C1/C(=C\c2cccc(O)c2O)SC(=S)N1Cc1ccccc1	i	i	i	i	i	i
O=S(=O)(Nc1ccc(F)cc1)c1ccc(S(=O)(=O)N2CCOCC2)cc1	i	i	i	i	i	27
CCOc1ccc(S(=O)(=O)N2CCN(C(=O)CN3C(=O)NC(C)(C)C3=O)CC2)cc1	i	i	i	i	i	i
CCOC(=O)[C@]12CCC=C1N(Cc1ccc(Cl)cc1Cl)C(=O)[C@H](CC(=O)NCCc1ccccc1OC)C2	i	i	i	i	i	i
COCCn1c(SCC(=O)Nc2cc(C)on2)nc2c(c1=O)SC(C)C2 (stereo unspecified)	i	i	i	i	i	i
N#CC(C#N)=C1C=C2C=C(N3CCOCC3)CCC2CC1 (stereo unspecified)	52	i	i	i	29	37
COCC(=O)N(Cc1cc2cc(C)ccc2[nH]c1=O)c1ccccc1	i	i	i	23	i	i
CCOc1cc(NCc2ccccc2)c2ncn(C(C)C)c2c1	i	i	i	i	i	i
CN1CCN(Cc2nc3ccccc3c(=O)n2Cc2nc(-c3ccc4ccccc4c3)cs2)CC1	i	i	i	22!	i	i
CCN1CCN(c2c(/C=C3\SC(=S)N(Cc4ccco4)C3=O)c(C)c(C#N)c(=O)n2C)CC1	i	i	i	i	i	57
O=C(C[n+]1cc(-c2ccc(Cl)cc2)n2c1CCC2)N1c2ccccc2Sc2ccccc21	i	99	i	i	97	i
N#Cc1ccsc1NC(=O)CSc1nnc(NC2CC2)s1	i	i	i	i	i	i
Cc1csc(SCc2nnc(-c3ccc(Cl)cc3)o2)n1	i	i	i	i	i	i
CN(C(=O)COc1ccc(-c2nnco2)cc1)C1CCS(=O)(=O)C1 (stereo unspecified)	i	i	i	i	i	i
O=C(Nc1ccc(Cl)cc1)N(C1=NCCC1)c1ccc(OC(F)F)cc1	i	27	i	i	i	i
CCOc1cc(-c2nc3ccccc3s2)ccc1O	i	i	i	i	31	i
Cc1ccc(CNC(=O)c2cc(C)nn2-c2ccccc2)cc1	i	i	i	i	i	i
COc1ccc(OCCNC(=O)C2(C)CCN2Cc2ccc3ccccc3c2)cc1 (stereo unspecified)	i	i	i	i	29	i
Cc1c(CCOC(=O)c2cc([N+](=O)[O-])cc([N+](=O)[O-])c2)sc[n+]1CC(=O)c1ccccc1	i	i	i	i	i	i
Cc1ccccc1OCC(=O)OCC(=O)c1c[nH]c2ccccc12	i	i	i	i	i	i
Cc1ccc2c(CC(=O)NC3CCS(=O)(=O)C3)coc2c1C (stereo unspecified)	i	i	i	18	i	i
SMILES	CHRM4 agonist	M5 antag	CHRM5 PAM	CHRM4 PAM	CHRM4 antagonist	M5 ag
CCOC(=O)c1c(NC(=O)CN2CCN(S(=O)(=O)c3cc(Cl)ccc3Cl)CC2)sc(C(=O)N(C)C)c1C	i	i	i	i	41	i
COc1cc2ccccc2nn1	i	i	i	i	i	i
O=C(CSc1nnc(COc2cccc3cccnc23)o1)N1CCc2ccccc21	i	28	i	i	i	i
CCc1sc(C(=O)Nc2cccc(-n3cnnn3)c2)cc1C	i	i	i	i	i	i
COc1ccc([N+](=O)[O-])cc1NC(=S)NC(NC(=O)C(c1ccccc1)c1ccccc1)C(Cl)(Cl)Cl (stereo unspecified)	i	i	i	i	27	i
CCOc1ccc(NC(=O)CCC(=O)NNC(=O)COc2ccc(C)cc2)cc1	i	30	i	i	i	i
CCOC(=O)c1ccccc1NC(=O)COC(=O)c1cc([N+](=O)[O-])ccc1N1CCOCC1	i	i	i	i	i	i
CCC[C@@H](CN1CCC[C@H]1CN1C(N)=NC[C@@H]1Cc1ccccc1)N1C[C@@H]([C@H](C)CC)N(CCCC2CCCC2)C1=N	i	i	i	i	41.5	i
COC(=O)c1ccc(S(=O)(=O)N2CCCN(Cc3ccccc3)CC2)n1C	i	i	i	i	i	i
Cc1oc(-c2ccc(Cl)cc2)nc1CS(=O)CC(=O)NCCCN1CCN(Cc2ccccc2)CC1 (stereo unspecified)	i	31	i	i	i	i
CC1=Nn2c(nnc2C2CCCCC2)SC1	i	i	i	31.1	i	i
O=C(NCc1ccccc1)c1ccc(CS(=O)(=O)c2ccc(Br)cc2)o1	i	i	i	i	i	i
CCOc1ccc(NC(=O)COc2ccc(C(=O)NCc3cccc(OC)c3)cc2OC)cc1	i	i	i	i	i	i
CN(C)CC#CCC(O)(c1ccccc1)C1CCCCC1 (stereo unspecified)	i	96	i	i	92	i
CCOC(=O)C1(CCOc2ccccc2)CCN(Cc2ccc(OCCO)cc2)CC1	i	i	i	i	i	i
CCOC(=O)N1CCN(C(=O)CNC(=O)Cn2cnc3ccccc3c2=O)CC1	i	i	i	21	i	i
Cc1cc(SCC(=O)N(C)C2CCCCC2)nc2ccccc12	i	i	i	i	i	i
COc1ccc(F)cc1CSc1nnnn1-c1ccc(O)cc1	i	i	i	i	i	i
COc1ccc(CCc2nnc(N)s2)cc1OC	i	i	i	i	i	i
Cc1ccc(NC(=O)c2cc([N+](=O)[O-])ccc2N2CCOCC2)cc1S(=O)(=O)N(C)C	i	i	i	i	49.0	i
C=CCN1C(=O)/C(=C/C=C2/N(CC)c3ccc(S(=O)(=O)N(C)C)cc3N2CC)SC1=S	i	i	i	i	i	24
COc1ccc(-c2c[n+](CC(=O)c3cccs3)c3n2CCC3)cc1	i	i	i	i	i	i

Bioassay records as filed in PubChem.
